Source: ChEMBL document CHEMBL1139494, “In vitro and in vivo anti-leishmanial activity of triterpenoid saponins isolated from Maesa balansae and some chemical derivatives” (J Med Chem, 2005)
Converted amounts (≈) assume the structure as drawn.

What was measured:
MRC5 = test: Cytotoxic concentration against human lung fibroblast MRC-5 cells; type: functional
Procedure, shortened: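 Human lung fibroblasts grown in MEM + 5% heat-inactivated FCS, about 5000 cells/well, exposed to compound in triplicate. Viability read after 7 days with Alamar Blue fluorescent dye and expressed as percent reduction versus untreated wells. CC50 estimated from log-concentration plot; value is mean of three replicates.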

Leishmania infantum [1] = test: (§1) Inhibitory concentration against intracellular amastigotes of Leishmania infantum; type: functional
Procedure, shortened: (§2)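 Mouse peritoneal macrophages elicited by intraperitoneal 2% potato starch and harvested ~24 h later in RPMI-1640. Each well held 3 × 10^4 macrophages plus 3 × 10^5 parasites with compound, final 0.5–32 µg/mL, in triplicate. After 5 days at 37 °C, Giemsa-stained intracellular amastigotes counted microscopically, expressed as percent reduction vs untreated; mean of three replicates.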

Leishmania infantum [2] = test: as §1; type: functional, organism-based; procedure, shortened: as §2
Leishmania infantum [3] = test: Lowest dose (single subcutaneous administration) causing >90% reduction of liveramastigotes of Leishmania infantum in mouse; type: functional
Procedure, shortened: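 Male BALB/c mice given 10^7 L. infantum amastigotes (from spleen of infected donor hamster) intravenously via lateral tail vein on day 0, three per group. Single subcutaneous dose in isotonic saline (filter-sterilized, diluted from 2 mg/mL stock) given day 0. At 7 days post-treatment, Giemsa-stained liver impression smears scored for amastigotes per liver cell.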

[4] = Leishmania infantum, read-out: IC50

`CC1(C)CC2C3=CCC4[C@@]5(C)CC[C@H](O)C(C)(C)C5CC[C@@]4(C)[C@]3(C)C[C@@H](O)[C@@]2(C=O)[C@@H](OC(=O)/C=C\c2ccccc2)[C@@H]1OC(=O)c1ccccc1` (stereo partly specified) was tested, and the CC50 (MRC5) was > 32 µg/mL, the IC90 (Leishmania infantum [1]) was > 32 µg/mL and the IC50 (Leishmania infantum [2]; [4]) was > 32 µg/mL.

`C[C@@H]1OC(O[C@H]2C(O)[C@@H](O)C(CO)O[C@H]2OC2[C@H](O)C(C(=O)O)O[C@@H](O[C@H]3CC[C@@]4(C)C(CC[C@]5(C)C4CC[C@]46O[C@H](O)[C@]7(C4CC(C)(C)[C@@H](OC(=O)c4ccccc4)[C@@H]7OC(=O)/C=C/c4ccccc4)[C@H](O)C[C@]65C)C3(C)C)[C@H]2O[C@@H]2OC(CO)[C@@H](O)C(O)[C@@H]2O)C(OC2O[C@@H](C)[C@H](O)C(O)[C@@H]2O)[C@@H](O)C1O` (stereo partly specified) was tested, and the CC50 (MRC5) was 0.5 µg/mL (≈ 0.326 µM), the IC90 (Leishmania infantum [1]) was 0.012 µg/mL (≈ 0.00782 µM) and the IC50 (Leishmania infantum [2]; [4]) was 0.007 µg/mL (≈ 0.00456 µM). It also gave a Dose (Leishmania infantum [3]) of 0.2 mg/kg.

Work on `CC(=O)O[C@@H]1C[C@]2(C)[C@@]3(CCC4[C@@]5(C)CC[C@H](O[C@@H]6OC(C(=O)O)[C@@H](O)C(O[C@@H]7OC(CO)[C@H](O)C(O)[C@@H]7OC7O[C@@H](C)C(O)[C@H](O)C7OC7O[C@@H](C)[C@H](O)C(O)[C@@H]7O)[C@@H]6O[C@@H]6OC(CO)[C@@H](O)C(O)[C@@H]6O)C(C)(C)C5CC[C@]42C)O[C@H](O)[C@]12C3CC(C)(C)[C@@H](OC(=O)c1ccccc1)[C@@H]2OC(=O)/C=C/c1ccccc1` (stereo partly specified) yielded a CC50 (MRC5) of 8 µg/mL (≈ 5.08 µM), an IC90 (Leishmania infantum [1]) of 0.125 µg/mL (≈ 0.0793 µM) and an IC50 (Leishmania infantum [2]; [4]) of 0.046 µg/mL (≈ 0.0292 µM). The Dose (Leishmania infantum [3]) was >0.8 mg/kg.

`CC=C(C)C(=O)O[C@H]1[C@H](OC(=O)/C=C/c2ccccc2)[C@@]2(C=O)C(CC1(C)C)C1=CCC3[C@@]4(C)CC[C@H](O)C(C)(C)C4CC[C@@]3(C)[C@]1(C)C[C@H]2O` (stereo partly specified) was tested, and the CC50 (MRC5) was > 32 µg/mL, the IC90 (Leishmania infantum [1]) was > 32 µg/mL and the IC50 (Leishmania infantum [2]; [4]) was > 32 µg/mL.

With `C[C@@H]1OC(O[C@H]2C(O)[C@@H](O)C(CO)O[C@H]2OC2[C@H](O)C(C(=O)O)O[C@@H](O[C@H]3CC[C@@]4(C)C(CC[C@]5(C)C4CC[C@]46O[C@H](O)[C@]7(C4CC(C)(C)[C@@H](O)[C@@H]7O)[C@H](O)C[C@]65C)C3(C)C)[C@H]2O[C@@H]2OC(CO)[C@@H](O)C(O)[C@@H]2O)C(OC2O[C@@H](C)[C@H](O)C(O)[C@@H]2O)[C@@H](O)C1O` (stereo partly specified) the CC50 (MRC5) was > 32 µg/mL, the IC90 (Leishmania infantum [1]) was > 32 µg/mL and the IC50 (Leishmania infantum [2]; [4]) was > 32 µg/mL. The Dose (Leishmania infantum [3]) was >40 mg/kg.

With STIBOGLUCONATE [listing 1 of 2 here] the CC50 (MRC5) was > 32 µg/mL, the IC90 (Leishmania infantum [1]) was > 32 µg/mL and the DOSE (Leishmania infantum [3]) was > 40 mg/kg.

Work on `C/C=C(/C)C(=O)O[C@H]1[C@H](OC(=O)/C=C/c2ccccc2)[C@@]23C(CC1(C)C)[C@]1(CCC4[C@@]5(C)CC[C@H](O[C@@H]6OC(C(=O)O)[C@@H](O)C(O[C@@H]7OC(CO)[C@H](O)C(O)[C@@H]7OC7O[C@@H](C)C(O)[C@H](O)C7OC7O[C@@H](C)[C@H](O)C(O)[C@@H]7O)[C@@H]6O[C@@H]6OC(CO)[C@@H](O)C(O)[C@@H]6O)C(C)(C)C5CC[C@@]4(C)[C@]1(C)C[C@H]2O)O[C@@H]3O` (stereo partly specified) yielded a CC50 (MRC5) of 0.1 µg/mL (≈ 0.0662 µM), an IC90 (Leishmania infantum [1]) of 0.021 µg/mL (≈ 0.0139 µM) and an IC50 (Leishmania infantum [2]; [4]) of 0.014 µg/mL (≈ 0.00926 µM). For the same molecule, the Dose (Leishmania infantum [3]) was 0.4 mg/kg.

With `C/C=C(/C)C(=O)O[C@H]1[C@H](OC(=O)/C=C/c2ccccc2)[C@@]2(C=O)C(CC1(C)C)C1=CCC3[C@@]4(C)CC[C@H](O)C(C)(C)C4CC[C@@]3(C)[C@]1(C)C[C@H]2OC(C)=O` (stereo partly specified) the CC50 (MRC5) was > 32 µg/mL, the IC90 (Leishmania infantum [1]) was > 32 µg/mL and the IC50 (Leishmania infantum [2]; [4]) was > 32 µg/mL.

`C/C=C(/C)C(=O)O[C@H]1[C@H](OC(=O)/C=C\c2ccccc2)[C@@]2(C=O)C(CC1(C)C)C1=CCC3[C@@]4(C)CC[C@H](O)C(C)(C)C4CC[C@@]3(C)[C@]1(C)C[C@H]2O` (stereo partly specified) was tested, and the CC50 (MRC5) was > 32 µg/mL, the IC90 (Leishmania infantum [1]) was > 32 µg/mL and the IC50 (Leishmania infantum [2]; [4]) was 22 µg/mL (≈ 31.4 µM).

With `C[C@@H]1[C@H](O)[C@@H](C)/C=C/C=C/C=C/C=C/C=C/C=C/C=C/[C@H](O[C@@H]2O[C@H](C)[C@@H](O)[C@H](N)[C@@H]2O)C[C@@H]2O[C@](O)(C[C@@H](O)C[C@@H](O)[C@H](O)CC[C@@H](O)C[C@@H](O)CC(=O)O[C@H]1C)C[C@H](O)[C@H]2C(=O)O` [AMPHOTERICIN B] the CC50 (MRC5) was > 32 µg/mL, the IC90 (Leishmania infantum [1]) was 0.373 µg/mL (≈ 0.404 µM) and the IC50 (Leishmania infantum [2]; [4]) was 0.285 µg/mL (≈ 0.308 µM). The Dose (Leishmania infantum [3]) was >10 mg/kg.

`CC(=O)O[C@@H]1C[C@]2(C)C(=CCC3[C@@]4(C)CC[C@H](O)C(C)(C)C4CC[C@]32C)C2CC(C)(C)[C@@H](OC(=O)c3ccccc3)[C@H](OC(=O)/C=C/c3ccccc3)[C@@]21C=O` (stereo partly specified) was tested, and the CC50 (MRC5) was > 32 µg/mL, the IC90 (Leishmania infantum [1]) was > 32 µg/mL and the IC50 (Leishmania infantum [2]; [4]) was > 32 µg/mL.

With `C[C@@H]1OC(O[C@H]2C(O)[C@@H](O)C(CO)O[C@H]2OC2[C@H](O)C(C(=O)O)O[C@@H](O[C@H]3CC[C@@]4(C)C(CC[C@]5(C)C4CC[C@]46O[C@H](O)[C@]7(C4CC(C)(C)[C@@H](OC(=O)c4ccccc4)[C@@H]7OC(=O)CCc4ccccc4)[C@H](O)C[C@]65C)C3(C)C)[C@H]2O[C@@H]2OC(CO)[C@@H](O)C(O)[C@@H]2O)C(OC2O[C@@H](C)[C@H](O)C(O)[C@@H]2O)[C@@H](O)C1O` (stereo partly specified) the CC50 (MRC5) was 0.3 µg/mL (≈ 0.195 µM), the IC90 (Leishmania infantum [1]) was 0.015 µg/mL (≈ 0.00977 µM) and the IC50 (Leishmania infantum [2]; [4]) was 0.009 µg/mL (≈ 0.00586 µM).

`C/C=C(/C)C(=O)O[C@H]1[C@H](OC(=O)/C=C/c2ccccc2)[C@@]23C(CC1(C)C)[C@]1(CCC4[C@@]5(C)CC[C@H](O[C@@H]6OC(C(=O)O)[C@@H](O)C(O[C@@H]7OC(CO)[C@H](O)C(O)[C@@H]7OC7O[C@@H](C)C(O)[C@H](O)C7OC7O[C@@H](C)[C@H](O)C(O)[C@@H]7O)[C@@H]6O[C@@H]6OC(CO)[C@@H](O)C(O)[C@@H]6O)C(C)(C)C5CC[C@@]4(C)[C@]1(C)C[C@H]2OC(C)=O)O[C@@H]3O` (stereo partly specified) gave a CC50 (MRC5) of 8 µg/mL (≈ 5.15 µM), an IC90 (Leishmania infantum [1]) of 0.125 µg/mL (≈ 0.0805 µM) and an IC50 (Leishmania infantum [2]; [4]) of 0.041 µg/mL (≈ 0.0264 µM). For the same molecule, the Dose (Leishmania infantum [3]) was >0.8 mg/kg.

For STIBOGLUCONATE [listing 2 of 2 here], the IC50 (Leishmania infantum [2]) was 5.6 µg/mL.

For `CC1(C)CC2C3=CCC4[C@@]5(C)CC[C@H](O)C(C)(C)C5CC[C@@]4(C)[C@]3(C)C[C@@H](O)[C@@]2(C=O)[C@@H](OC(=O)/C=C/c2ccccc2)[C@@H]1OC(=O)c1ccccc1` (stereo partly specified), the CC50 (MRC5) was 32 µg/mL (≈ 44.3 µM), the IC90 (Leishmania infantum [1]) was > 16 µg/mL and the IC50 (Leishmania infantum [2]; [4]) was 8 µg/mL (≈ 11.1 µM). For the same molecule, the Dose (Leishmania infantum [3]) was >40 mg/kg.

`C/C=C(/C)C(=O)O[C@H]1[C@H](OC(=O)/C=C\c2ccccc2)[C@@]23C(CC1(C)C)[C@]1(CCC4[C@@]5(C)CC[C@H](O[C@@H]6OC(C(=O)O)[C@@H](O)C(O[C@@H]7OC(CO)[C@H](O)C(O)[C@@H]7OC7O[C@@H](C)C(O)[C@H](O)C7OC7O[C@@H](C)[C@H](O)C(O)[C@@H]7O)[C@@H]6O[C@@H]6OC(CO)[C@@H](O)C(O)[C@@H]6O)C(C)(C)C5CC[C@@]4(C)[C@]1(C)C[C@H]2O)O[C@@H]3O` (stereo partly specified) was tested, and the CC50 (MRC5) was 0.5 µg/mL (≈ 0.331 µM), the IC90 (Leishmania infantum [1]) was 0.094 µg/mL (≈ 0.0622 µM) and the IC50 (Leishmania infantum [2]; [4]) was 0.023 µg/mL (≈ 0.0152 µM). The Dose (Leishmania infantum [3]) was >0.8 mg/kg.

With `C[C@@H]1OC(O[C@H]2C(O)[C@@H](O)C(CO)O[C@H]2OC2[C@H](O)C(C(=O)O)O[C@@H](O[C@H]3CC[C@@]4(C)C(CC[C@]5(C)C4CC[C@]46O[C@H](O)[C@]7(C4CC(C)(C)[C@@H](OC(=O)c4ccccc4)[C@@H]7OC(=O)/C=C\c4ccccc4)[C@H](O)C[C@]65C)C3(C)C)[C@H]2O[C@@H]2OC(CO)[C@@H](O)C(O)[C@@H]2O)C(OC2O[C@@H](C)[C@H](O)C(O)[C@@H]2O)[C@@H](O)C1O` (stereo partly specified) the CC50 (MRC5) was 0.5 µg/mL (≈ 0.326 µM), the IC90 (Leishmania infantum [1]) was 0.031 µg/mL (≈ 0.0202 µM) and the IC50 (Leishmania infantum [2]; [4]) was 0.018 µg/mL (≈ 0.0117 µM). The Dose (Leishmania infantum [3]) was 0.8 mg/kg.

Molecule `C/C=C(/C)C(=O)O[C@H]1[C@H](OC(=O)CCc2ccccc2)[C@@]23C(CC1(C)C)[C@]1(CCC4[C@@]5(C)CC[C@H](O[C@@H]6OC(C(=O)O)[C@@H](O)C(O[C@@H]7OC(CO)[C@H](O)C(O)[C@@H]7OC7O[C@@H](C)C(O)[C@H](O)C7OC7O[C@@H](C)[C@H](O)C(O)[C@@H]7O)[C@@H]6O[C@@H]6OC(CO)[C@@H](O)C(O)[C@@H]6O)C(C)(C)C5CC[C@@]4(C)[C@]1(C)C[C@H]2O)O[C@@H]3O` (stereo partly specified) has a CC50 (MRC5) of 0.6 µg/mL (≈ 0.396 µM), an IC90 (Leishmania infantum [1]) of 0.03 µg/mL (≈ 0.0198 µM) and an IC50 (Leishmania infantum [2]; [4]) of 0.018 µg/mL (≈ 0.0119 µM).
